Experimental findings from ChEMBL document CHEMBL4610044, “Synthesis and biological evaluation of novel indole-pyrazoline hybrid derivatives as potential topoisomerase 1 inhibitors” (Bioorg Med Chem Lett, 2020) are described below.

For assay [1], the target named is T1, DNA topoisomerase 1 (Homo sapiens) (UniProt P11387).
T1 sequence (whole entry): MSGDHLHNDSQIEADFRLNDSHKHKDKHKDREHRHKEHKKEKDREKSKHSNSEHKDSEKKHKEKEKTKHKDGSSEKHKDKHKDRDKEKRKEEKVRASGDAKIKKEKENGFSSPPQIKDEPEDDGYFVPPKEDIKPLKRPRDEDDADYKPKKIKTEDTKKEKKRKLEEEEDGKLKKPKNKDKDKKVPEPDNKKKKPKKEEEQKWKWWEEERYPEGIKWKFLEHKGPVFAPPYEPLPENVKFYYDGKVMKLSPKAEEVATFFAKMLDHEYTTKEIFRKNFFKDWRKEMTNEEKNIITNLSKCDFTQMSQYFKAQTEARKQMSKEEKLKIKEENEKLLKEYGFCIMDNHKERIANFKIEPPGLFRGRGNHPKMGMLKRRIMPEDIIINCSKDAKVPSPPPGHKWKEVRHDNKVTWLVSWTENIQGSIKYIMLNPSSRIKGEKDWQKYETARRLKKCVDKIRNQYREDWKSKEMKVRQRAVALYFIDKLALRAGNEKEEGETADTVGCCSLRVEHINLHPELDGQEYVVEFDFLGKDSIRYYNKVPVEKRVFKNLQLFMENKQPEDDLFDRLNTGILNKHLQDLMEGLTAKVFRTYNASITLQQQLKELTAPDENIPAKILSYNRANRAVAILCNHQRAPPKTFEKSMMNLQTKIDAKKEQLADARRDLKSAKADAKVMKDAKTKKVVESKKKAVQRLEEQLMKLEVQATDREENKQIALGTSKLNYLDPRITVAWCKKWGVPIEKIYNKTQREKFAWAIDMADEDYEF
The experiment in a line: Poison activity at Top1 (unknown origin) assessed as decrease in relaxed supercoiled DNA at 25 uM by […] based agarose gel electrophoresis relative to control. The arrangement: scale not given: the % may be the effect or the level left.

Assay [2] deals with Supercoiled DNA. The experiment in a line: Binding affinity to supercoiled DNA (unknnown origin) at 50 uM by SPR assay. It is filed as nucleic-acid assay.
Assay [3] deals with T1, DNA topoisomerase 1 (Homo sapiens). In words: Poison activity at Top1 (unknown origin) assessed as increase in supercoiled DNA by ethidium bromide staining based agarose gel electrophoresis. A digest of the protocol:
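In a semi-quantitative Top1 relaxation assay, compound was tested at several concentrations, including 25 and 125 µM, and camptothecin at 1, 5, 25 and 125 µM. Supercoiled DNA was quantified from gel bands as a percentage of total DNA.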

For assay [4] the target is unchanged. In words: Poison activity at Top1 (unknown origin) assessed as increase in supercoiled DNA at 25 uM by […] relative to control.
Assay [5] shares this target. The experiment in a line: Poison activity at Top1 (unknown origin) assessed as increase in supercoiled DNA at 125 uM by ethidium bromide staining based agarose gel electrophoresis relative to control.
In a further assay the test system is DNA. The experiment in a line: Binding affinity at Escherichia coli pBR322 DNA assessed as unwinding of supercoiled DNA incubated for 30 mins in presence of topoisomerase 1 by agarose gel based electrophoresis. The class given is nucleic-acid assay.
Assay [6] has as its target T1, DNA topoisomerase 1 (Homo sapiens). The experiment in a line: Poison activity at Top1 (unknown origin) assessed as decrease in relaxed supercoiled DNA at 300 uM. The method in brief:
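The screen used a Top1-mediated relaxation assay, with compounds at 300 µM and camptothecin as positive control. Supercoiled and relaxed/Top1-bound DNA were resolved as separate bands on agarose gel.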

Assay [7] concerns the target Supercoiled DNA. In words: Binding affinity to supercoiled DNA (unknown origin) by SPR assay. The class given is nucleic-acid assay.

Active and inactive are the calls of the source. No cut-off for these calls is given here.

Regarding `Cc1ccc(S(=O)(=O)n2cc(C3=NN(c4ccccc4)C(c4ccc(C(C)C)cc4)C3)c3ccccc32)cc1` (stereo not drawn), the Activity in assay [1] is under 40%. For the same compound, the result in the assay with Supercoiled DNA [2] was inactive.

Consider `O=[N+]([O-])c1cccc(C2CC(c3cn(S(=O)(=O)c4ccccc4)c4ccccc34)=NN2c2ccccc2)c1` (stereo not drawn), for which the Activity in assay [1] is under 40%. The outcome with Supercoiled DNA [2] was inactive.

In the case of `O=S(=O)(c1cccc2ccccc12)n1cc(C2=NN(c3ccccc3)C(c3ccccc3Br)C2)c2ccccc21` (stereo not drawn), the Activity in assay [1] is under 40%. For the same compound, the result with Supercoiled DNA [2] was inactive.

`O=S(=O)(c1ccccc1)n1cc(C2=NN(c3ccccc3)C(c3cccc4ccccc34)C2)c2ccccc21` (stereo not drawn): the Activity in assay [1] was over 80%; in assay [3] it was “Dose-dependent effect”; in assay [4] it was 61%; in assay [5] it was 74%. Further, the result in the assay with Supercoiled DNA [2] and with DNA was inactive.

On to `CC(C)c1ccc(C2CC(c3cn(S(=O)(=O)c4cccc5ccccc45)c4ccccc34)=NN2c2ccccc2)cc1` (stereo not drawn), for which the Activity in assay [1] was 40 to 79%. Besides, in the assay with Supercoiled DNA [2], the result was inactive.

Turning to `Cc1ccc(S(=O)(=O)n2cc(C3=NN(c4ccccc4)C(c4ccccc4)C3)c3ccccc32)cc1` (stereo not drawn), the Activity in assay [1] was 40 to 79%. Also, the result with Supercoiled DNA [2] was inactive.

In the case of `CC[C@@]1(O)C(=O)OCc2c1cc1n(c2=O)Cc2cc3ccccc3nc2-1`, in assay [5], the Activity was 48%.

On to `Cc1ccc(S(=O)(=O)n2cc(C3=NN(c4ccccc4)C(c4ccccc4Br)C3)c3ccccc32)cc1` (stereo not drawn), for which the Activity in assay [1] is under 40%. Also, in the assay on Supercoiled DNA [2], the outcome was inactive.

On to `O=S(=O)(c1ccccc1)n1cc(C2=NN(c3ccccc3)C(c3ccccc3Br)C2)c2ccccc21` (stereo not drawn), for which the Activity in assay [1] was under 40%. For the same compound, in the assay on Supercoiled DNA [2], the result was inactive.

Consider `CC(C)c1ccc(C2CC(c3cn(S(=O)(=O)c4ccccc4)c4ccccc34)=NN2c2ccccc2)cc1` (stereo not drawn), for which the Activity in assay [1] lay within 40 to 79%. The outcome in the assay with Supercoiled DNA [2] was inactive.

For `Cc1ccc(C2CC(c3cn(S(=O)(=O)c4ccccc4)c4ccccc34)=NN2c2ccccc2)cc1` (stereo not drawn), the result in assay [6] was Active. The Activity in assay [1] was under 40%. For the same compound, the outcome in the assay with Supercoiled DNA [2] was inactive.

As for `COc1ccc(C2CC(c3cn(S(=O)(=O)c4cccc5ccccc45)c4ccccc34)=NN2c2ccccc2)cc1` (stereo not drawn), the Activity in assay [1] was under 40%. Further, the outcome in the assay on Supercoiled DNA [2] was inactive.

Take `Cc1ccc(S(=O)(=O)n2cc(C3=NN(c4ccccc4)C(c4cccc5ccccc45)C3)c3ccccc32)cc1` (stereo not drawn): the Activity in assay [1] lay within 40 to 79%. Further, the outcome in the assay on Supercoiled DNA [2] was inactive.

As to `O=S(=O)(c1ccccc1)n1cc(C2=NN(c3ccccc3)C(c3ccccc3)C2)c2ccccc21` (stereo not drawn), the Activity in assay [1] fell in the range of 40 to 79%. For the same compound, the result in the assay with Supercoiled DNA [2] was inactive.

In the case of `COc1ccc(C2CC(c3cn(S(=O)(=O)c4ccccc4)c4ccccc34)=NN2c2ccccc2)cc1` (stereo not drawn), the Activity in assay [1] was in the range of 40 to 79%. Moreover, the outcome in the assay on Supercoiled DNA [2] was inactive.

Regarding `COc1cc(C2CC(c3cn(S(=O)(=O)c4ccc(C)cc4)c4ccccc34)=NN2c2ccccc2)cc(OC)c1OC` (stereo not drawn), in assay [1], the Activity was in the range of 40 to 79%. For the same compound, the result in the assay on Supercoiled DNA [2] was inactive.

As for `Brc1ccccc1C1CC(c2c[nH]c3ccccc23)=NN1c1ccccc1` (stereo not drawn), the result in assay [6] was Active. The Activity in assay [1] was under 40%. Also, the outcome in the assay on Supercoiled DNA [2] was inactive.

`O=S(=O)(c1cccc2ccccc12)n1cc(C2=NN(c3ccccc3)C(c3ccccc3)C2)c2ccccc21` (stereo not drawn): the Activity in assay [1] was under 40%. In addition, in the assay on Supercoiled DNA [2], the result was inactive.

For `O=S(=O)(c1cccc2ccccc12)n1cc(C2=NN(c3ccccc3)C(c3cccc4ccccc34)C2)c2ccccc21` (stereo not drawn), the Activity in assay [1] was under 40%. Also, the result in the assay on Supercoiled DNA [2] was inactive.

For the compound `COc1cc(C2CC(c3cn(S(=O)(=O)c4ccccc4)c4ccccc34)=NN2c2ccccc2)cc(OC)c1OC` (stereo not drawn), the Activity in assay [1] was in the range of 40 to 79%. Besides, the outcome in the assay on Supercoiled DNA [2] was inactive.

For `O=S(=O)(c1ccccc1)n1cc(C2=NN(c3ccccc3)C(c3ccc(Cl)cc3)C2)c2ccccc21` (stereo not drawn), the Activity in assay [1] was under 40%. In the assay with Supercoiled DNA [2], the outcome was inactive.

As to `COc1ccc(C2CC(c3cn(S(=O)(=O)c4ccc(C)cc4)c4ccccc34)=NN2c2ccccc2)cc1` (stereo not drawn), in assay [1], the Activity is under 40%. In addition, in the assay with Supercoiled DNA [2], the result was inactive.

`CC[n+]1c(-c2ccccc2)c2cc(N)ccc2c2ccc(N)cc21` [HOMIDIUM BROMIDE] gave a dissociation constant Kd at Supercoiled DNA [7] of 1200 nM. In addition, the result with DNA was Active.

Regarding `O=S(=O)(c1cccc2ccccc12)n1cc(C2=NN(c3ccccc3)C(c3ccc(Cl)cc3)C2)c2ccccc21` (stereo not drawn), in assay [1], the Activity is under 40%. Moreover, the result in the assay on Supercoiled DNA [2] was inactive.
